Experimental data taken from ChEMBL document CHEMBL2010768, “Optimization of Potent Inhibitors of P. falciparum Dihydroorotate Dehydrogenase for the Treatment of Malaria” (ACS Med Chem Lett, 2011).
The source made the active and inactive calls. The calls are words filed in the database; no cut-off is given here.

Key:
[1] = target: T1, Dihydroorotate dehydrogenase (Plasmodium falciparum, UniProt Q54A96); test: Inhibition of Plasmodium falciparum DHODH after 20 mins by 2,6-dichloroindophenol-reduction based assay
T1 sequence (Q54A96 whole entry): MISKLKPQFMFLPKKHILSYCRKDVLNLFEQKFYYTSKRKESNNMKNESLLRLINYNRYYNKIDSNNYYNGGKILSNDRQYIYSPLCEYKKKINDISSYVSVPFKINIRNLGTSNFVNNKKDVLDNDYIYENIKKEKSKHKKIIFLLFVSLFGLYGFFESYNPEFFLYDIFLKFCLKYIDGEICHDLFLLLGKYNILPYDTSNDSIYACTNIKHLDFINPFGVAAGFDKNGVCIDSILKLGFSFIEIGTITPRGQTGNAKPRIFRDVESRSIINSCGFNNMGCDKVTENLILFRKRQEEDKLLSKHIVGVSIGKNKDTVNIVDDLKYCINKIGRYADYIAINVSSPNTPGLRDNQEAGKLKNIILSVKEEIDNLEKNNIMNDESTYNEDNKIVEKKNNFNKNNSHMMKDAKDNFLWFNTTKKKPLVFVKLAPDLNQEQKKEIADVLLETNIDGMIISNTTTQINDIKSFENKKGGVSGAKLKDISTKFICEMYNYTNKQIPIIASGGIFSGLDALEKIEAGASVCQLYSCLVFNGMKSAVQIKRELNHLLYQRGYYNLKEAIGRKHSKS

[2] = target: Dihydroorotate dehydrogenase (quinone), mitochondrial (Homo sapiens, UniProt Q02127); test: Inhibition of human DHODH after 20 mins by 2,6-dichloroindophenol-reduction based assay
Plasmodium berghei = test: Inhibition of Plasmodium berghei DHODH after 20 mins by 2,6-dichloroindophenol-reduction based assay
Plasmodium vivax = test: Inhibition of Plasmodium vivax DHODH after 20 mins by 2,6-dichloroindophenol-reduction based assay
Plasmodium falciparum [3] = test: Antiplasmodial activity against Plasmodium falciparum 3D7 infected in […] after 72 hrs by SYBR green assay; format: functional, organism-based; conditions: 3D7, 72 h
Plasmodium falciparum [4] = test: Antiplasmodial activity against Plasmodium falciparum Dd2 infected in […] after 72 hrs by SYBR green assay; format: functional, organism-based; conditions: Dd2, 72 h
[5] = Clearance in human liver microsomes by LC-MS/MS analysis; format: ADME, Microsome
Summary of the method: (§1)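 Liver microsome incubation. Predicted clearance is derived from a well-stirred model corrected for microsomal and protein binding.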

[6] = Clearance in mouse liver microsomes by LC-MS/MS analysis; format: ADME, Microsome; summary of the method: as §1
[7] = Cytotoxicity against human RPTEC after 4 days by alamar blue assay; format: cell-based; conditions: RPTEC cells, read-out: LC50

Sequence of Dihydroorotate dehydrogenase (quinone), mitochondrial (Q02127 whole entry): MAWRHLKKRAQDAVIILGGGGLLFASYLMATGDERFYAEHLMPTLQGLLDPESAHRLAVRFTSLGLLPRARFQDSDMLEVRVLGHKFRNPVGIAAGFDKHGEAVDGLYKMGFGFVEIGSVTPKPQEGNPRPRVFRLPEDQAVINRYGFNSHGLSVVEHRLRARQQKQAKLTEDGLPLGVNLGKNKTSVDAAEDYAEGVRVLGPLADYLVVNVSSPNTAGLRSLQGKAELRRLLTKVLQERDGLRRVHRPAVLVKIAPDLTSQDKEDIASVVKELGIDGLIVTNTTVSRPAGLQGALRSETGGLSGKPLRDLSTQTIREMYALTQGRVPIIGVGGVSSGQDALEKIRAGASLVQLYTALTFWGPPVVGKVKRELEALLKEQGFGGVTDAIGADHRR

Row | Structure (SMILES) | IC50 [1] | IC50 [2] | inhibition (Plasmodium berghei) | inhibition (Plasmodium vivax) | IC50 (Plasmodium falciparum [3]) | IC50 (Plasmodium falciparum [4]) | CLhep predicted [5] | CLhep predicted [6] | CC50 at 96 h [7]
1 | Cc1cc(F)c2c(c1)ncn2-c1ccc(C(=O)NC2CC2)s1 | 95 nM | 7300 nM | Active | Active | 36 nM | 60 nM | 11 mL/min/kg | > 72 mL/min/kg | –
2 | Cc1cccc2nc(C)n(-c3ccc(C(=O)NC4CC4)s3)c12 | 609 nM | – | Active | Active | 143 nM | 290 nM | 6 mL/min/kg | > 72 mL/min/kg | –
3 | CC(C)NC(=O)c1ccc(-n2cnc3ccccc32)s1 | 680 nM | – | – | – | 560 nM | 810 nM | – | – | > 62000 nM
4 | Cc1nc2ccc(C(F)(F)F)cc2n1-c1ccc(C(=O)NC2CC2)s1 | 92 nM | – | Active | Active | 56 nM | 96 nM | 8 mL/min/kg | 68 mL/min/kg | –
5 | O=C(NC1CC1)c1ccc(-n2cnc3cc(C(F)(F)F)ccc32)s1 | 19 nM | 17200 nM | Active | Active | 12 nM | 12 nM | 8 mL/min/kg | > 72 mL/min/kg | –
6 | Cc1cc(F)c2ncn(-c3ccc(C(=O)NC4CC4)s3)c2c1 | 17 nM | 3100 nM | Active | Active | 4 nM | 4 nM | 10 mL/min/kg | > 72 mL/min/kg | –
7 | O=C(NC1CCC1)c1ccc(-n2cnc3ccccc32)s1 | 420 nM | – | – | – | 410 nM | 440 nM | – | – | > 62000 nM
8 | Cc1nc2c(OCC(F)F)cccc2n1-c1ccc(C(=O)NC2CC2)s1 | 28 nM | – | Active | Active | 128 nM | 113 nM | – | – | –
9 | CCc1nc2ccccc2n1-c1ccc(C(=O)NC2CC2)s1 | 110 nM | – | – | – | 120 nM | 180 nM | – | – | > 62000 nM
10 | Cc1nc2cc(Cl)ccc2n1-c1ccc(C(=O)NC2CC2)s1 | 49 nM | – | Active | Active | 78 nM | 102 nM | – | – | –
11 | CCCCNC(=O)c1ccc(-n2cnc3ccccc32)s1 | – | > 30000 nM | – | – | > 20000 nM | 7300 nM | – | – | –
12 | CN(C)C(=O)c1ccc(-n2cnc3ccccc32)s1 | > 30000 nM | – | – | – | > 40000 nM | > 40000 nM | – | – | –
13 | Cc1nc2ccc(F)cc2n1-c1ccc(C(=O)NC2CC2)s1 | 111 nM | – | Active | Active | 93 nM | 113 nM | < 4 mL/min/kg | > 72 mL/min/kg | –
14 | Cc1cccc2c1nc(C)n2-c1ccc(C(=O)NC2CC2)s1 | 39 nM | – | Active | Active | 10 nM | 22 nM | 10 mL/min/kg | 66 mL/min/kg | –
15 | Cc1nc2c(Cl)cc(F)cc2n1-c1ccc(C(=O)NC2CC2)s1 | 25 nM | > 30000 nM | Active | Active | 12 nM | 13 nM | 5 mL/min/kg | 42 mL/min/kg | –
16 | Cc1nc2c(Cl)cccc2n1-c1ccc(C(=O)NC2CC2)s1 | 21 nM | – | Active | Active | 5 nM | 6 nM | < 4 mL/min/kg | 19 mL/min/kg | –
17 | Cc1nc2c(N(C)C)cccc2n1-c1ccc(C(=O)NC2CC2)s1 | 181 nM | – | Active | Active | 75 nM | 159 nM | – | – | –
18 | Cc1nc2cc(C(F)(F)F)ccc2n1-c1ccc(C(=O)NC2CC2)s1 | 28 nM | – | Active | Active | 20 nM | 28 nM | 4 mL/min/kg | > 72 mL/min/kg | –
19 | Cc1ccc2nc(C)n(-c3ccc(C(=O)NC4CC4)s3)c2c1 | 56 nM | – | Active | Active | 33 nM | 74 nM | 10 mL/min/kg | > 72 mL/min/kg | –
20 | Cc1nc2c(Br)cccc2n1-c1ccc(C(=O)NC2CC2)s1 | 21 nM | – | Active | Active | 4 nM | 7 nM | 5 mL/min/kg | 26 mL/min/kg | –
21 | NC(=O)c1ccc(-n2cnc3ccccc32)s1 | > 30000 nM | – | – | – | > 40000 nM | > 30000 nM | – | – | –
22 | O=C(NC1CC1)c1ccc(-n2c(=O)[nH]c3ccccc32)s1 | > 30000 nM | – | – | – | > 5000 nM | > 5000 nM | – | – | –
23 | O=C(NC1CCCC1)c1ccc(-n2cnc3ccccc32)s1 | 2510 nM | – | – | – | 4400 nM | 5500 nM | – | – | –
24 | Cc1nc2c(F)cccc2n1-c1ccc(C(=O)NC2CC2)s1 | 34 nM | – | Active | Active | 8 nM | 6 nM | < 4 mL/min/kg | 37 mL/min/kg | –
25 | Cc1ccc2c(c1)nc(C)n2-c1ccc(C(=O)NC2CC2)s1 | 56 nM | – | Active | Active | 87 nM | 130 nM | 8 mL/min/kg | > 72 mL/min/kg | –
26 | O=C(NC1CC1)c1ccc(-n2cnc3c(F)cccc32)s1 | 62 nM | 14900 nM | Active | Active | 17 nM | 8 nM | 10 mL/min/kg | > 72 mL/min/kg | –
27 | Cc1cc(F)c2nc(C)n(-c3ccc(C(=O)NC4CC4)s3)c2c1 | 32 nM | – | Active | Active | 10 nM | 17 nM | 12 mL/min/kg | > 72 mL/min/kg | –
28 | Cc1nc2ccc(OC(F)(F)F)cc2n1-c1ccc(C(=O)NC2CC2)s1 | 52 nM | – | Active | Active | 36 nM | 53 nM | 10 mL/min/kg | 41 mL/min/kg | –
29 | O=C(NC1CC1)c1ccc(-n2cnc3c(Cl)cc(F)cc32)s1 | 35 nM | 5600 nM | Active | Active | 8 nM | 18 nM | 7 mL/min/kg | > 72 mL/min/kg | –
